We go through two molecules from ChEMBL document CHEMBL3877303 (J Med Chem, 2017).

Series [1] addresses T1, Mast/stem cell growth factor receptor Kit (Homo sapiens, UniProt P10721). Nature of the series: Inhibition of recombinant C-terminal polyhistidine-tagged human c-KIT expressed in mammalian expression system assessed as residual activity at 1 uM using Tyr 06 peptide as substrate measured after 1hr by FRET based Z'Lyte assay relative to control.
Series [2] has as its target Platelet-derived growth factor receptor alpha (Homo sapiens) (UniProt P16234). Nature of the series: Inhibition of Tel-fused PDGFR-alpha (unknown origin) expressed in BAF3 cells assessed as growth inhibition measured after 72 hrs by CellTiter-Glo or CCK8 assay. The series is classed as cell-based. An outline of the steps:
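BaF3 lines were made by retroviral transduction with kinase-fusion MSCV vectors packaged in HEK293T cells. Cells were selected with puromycin for 48 h, then selected again without IL-3 so growth depends on the introduced kinase. […] They were seeded at 1 to 2.5×10^4 cells/mL with compound dilutions and incubated 72 h. Viability was read by CellTiter-Glo luminescence or CCK-8 absorbance (450/655 nm), normalized to DMSO control; GI50 was curve-fitted from triplicate tests.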

The nature of series [3]: Oral bioavailability in Sprague-Dawley rat at 10 mg/kg. The series is classed as ADME, organism-based. Particulars: in vivo. A digest of the protocol:
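Male Sprague-Dawley rats, 6-8 weeks old, fasted overnight, dosed iv or po. Jugular vein blood (~0.2 mL, heparin) sampled at 1 min to 8 h (iv) or 5 min to 24 h (po). Plasma separated by centrifugation at 2-8 °C and stored at -80 °C before analysis.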

Series [4] has as its target Tyrosine-protein kinase Lck (Homo sapiens, UniProt P06239). Particulars: BaF3.
The subject of another series is GISTT1. Nature of the series: Anticancer activity against human GISTT1 cells xenografted in nu/nu mouse assessed as tumor growth inhibition administered daily via oral gavage measured 21 days post compound treatment. On the technique in general: Xenograft models place foreign cells or tissue in a host animal.
Series [5] concerns the target T2, Discoidin domain-containing receptor 2 (Homo sapiens) (UniProt Q16832).
T2 sequence (whole entry): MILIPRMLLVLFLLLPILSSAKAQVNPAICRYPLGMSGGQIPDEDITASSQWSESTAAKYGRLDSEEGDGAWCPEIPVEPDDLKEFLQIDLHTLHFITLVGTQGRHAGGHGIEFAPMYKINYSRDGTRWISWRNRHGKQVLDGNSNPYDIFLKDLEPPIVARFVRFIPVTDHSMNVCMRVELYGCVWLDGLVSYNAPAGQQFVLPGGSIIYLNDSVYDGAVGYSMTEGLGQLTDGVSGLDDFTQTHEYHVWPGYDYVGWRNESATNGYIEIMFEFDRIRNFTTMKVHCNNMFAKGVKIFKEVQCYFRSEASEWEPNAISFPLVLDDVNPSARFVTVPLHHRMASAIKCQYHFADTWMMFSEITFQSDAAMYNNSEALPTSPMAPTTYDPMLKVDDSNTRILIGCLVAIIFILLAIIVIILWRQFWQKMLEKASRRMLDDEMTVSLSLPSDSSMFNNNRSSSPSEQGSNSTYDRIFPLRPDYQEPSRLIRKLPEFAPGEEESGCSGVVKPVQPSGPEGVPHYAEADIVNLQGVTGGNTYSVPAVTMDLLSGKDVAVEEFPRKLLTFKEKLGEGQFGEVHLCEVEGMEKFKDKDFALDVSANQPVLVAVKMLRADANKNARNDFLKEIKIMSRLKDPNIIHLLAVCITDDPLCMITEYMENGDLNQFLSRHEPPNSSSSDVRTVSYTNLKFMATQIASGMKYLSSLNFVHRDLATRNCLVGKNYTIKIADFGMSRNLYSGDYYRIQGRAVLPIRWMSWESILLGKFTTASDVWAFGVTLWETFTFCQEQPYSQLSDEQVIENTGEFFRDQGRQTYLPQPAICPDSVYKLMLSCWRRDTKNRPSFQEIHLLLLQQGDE
Nature of the series: Inhibition of recombinant His-tagged human DDR2 cytoplasmic domain expressed in baculovirus expression system assessed as residual activity at 1 uM by KINOMEscan binding assay relative to control.

The nature of series [6]: Cell cycle arrest in human MEG01 cells assessed as accumulation at G0/G1 phase at 1 uM after 24 hrs by propidium iodide/RNase staining based flow cytometry. In kind it is functional. The settings on record: MEG-01. An outline of the steps:
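Cells were exposed to serially diluted compound, then fixed in cold 70% ethanol overnight at -20 °C. They were stained with PI/RNase buffer for DNA-content cell-cycle analysis.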
A general note: In flow cytometry, cells or beads pass a laser one at a time.

For series [7], the target named is T1, Mast/stem cell growth factor receptor Kit. Particulars: GISTT1, 1 uM.
Series [8] has the same target. The settings on record: GISTT1, 1 uM. The source holds these as a separate data set.
Series [9] shares this target. Particulars: GISTT1, 1 uM. The source holds these as a separate data set.

The source made the active and inactive calls. The calls are words filed in the database; no cut-off is given here.

T1 sequence (P10721 whole entry, the tested form may be a part): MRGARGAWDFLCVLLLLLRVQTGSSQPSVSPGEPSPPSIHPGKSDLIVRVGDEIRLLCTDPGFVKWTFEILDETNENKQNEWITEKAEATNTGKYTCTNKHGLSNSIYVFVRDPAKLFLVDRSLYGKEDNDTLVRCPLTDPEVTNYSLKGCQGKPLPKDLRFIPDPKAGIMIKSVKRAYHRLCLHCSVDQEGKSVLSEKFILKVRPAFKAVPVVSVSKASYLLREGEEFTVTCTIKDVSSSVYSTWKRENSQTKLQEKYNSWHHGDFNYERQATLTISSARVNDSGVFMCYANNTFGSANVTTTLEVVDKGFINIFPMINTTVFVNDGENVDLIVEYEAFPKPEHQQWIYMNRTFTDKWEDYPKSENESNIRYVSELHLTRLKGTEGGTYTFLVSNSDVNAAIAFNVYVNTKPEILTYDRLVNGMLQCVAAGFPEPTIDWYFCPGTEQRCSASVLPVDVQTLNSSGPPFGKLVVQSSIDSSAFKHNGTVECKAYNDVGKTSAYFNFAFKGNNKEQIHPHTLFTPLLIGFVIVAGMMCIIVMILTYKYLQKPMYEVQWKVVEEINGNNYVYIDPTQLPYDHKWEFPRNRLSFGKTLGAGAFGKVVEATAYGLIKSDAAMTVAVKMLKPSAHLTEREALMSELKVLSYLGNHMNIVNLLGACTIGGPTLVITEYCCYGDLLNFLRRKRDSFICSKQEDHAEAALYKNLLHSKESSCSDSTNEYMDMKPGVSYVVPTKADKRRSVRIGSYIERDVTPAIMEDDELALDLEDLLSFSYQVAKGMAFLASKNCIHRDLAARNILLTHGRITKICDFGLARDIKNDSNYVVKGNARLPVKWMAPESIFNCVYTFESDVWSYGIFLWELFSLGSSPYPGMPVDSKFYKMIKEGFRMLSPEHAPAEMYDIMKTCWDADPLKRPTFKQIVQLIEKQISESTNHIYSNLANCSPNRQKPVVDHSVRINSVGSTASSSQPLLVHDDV
Tyrosine-protein kinase Lck, sequence (P06239 2-509 limits assumed): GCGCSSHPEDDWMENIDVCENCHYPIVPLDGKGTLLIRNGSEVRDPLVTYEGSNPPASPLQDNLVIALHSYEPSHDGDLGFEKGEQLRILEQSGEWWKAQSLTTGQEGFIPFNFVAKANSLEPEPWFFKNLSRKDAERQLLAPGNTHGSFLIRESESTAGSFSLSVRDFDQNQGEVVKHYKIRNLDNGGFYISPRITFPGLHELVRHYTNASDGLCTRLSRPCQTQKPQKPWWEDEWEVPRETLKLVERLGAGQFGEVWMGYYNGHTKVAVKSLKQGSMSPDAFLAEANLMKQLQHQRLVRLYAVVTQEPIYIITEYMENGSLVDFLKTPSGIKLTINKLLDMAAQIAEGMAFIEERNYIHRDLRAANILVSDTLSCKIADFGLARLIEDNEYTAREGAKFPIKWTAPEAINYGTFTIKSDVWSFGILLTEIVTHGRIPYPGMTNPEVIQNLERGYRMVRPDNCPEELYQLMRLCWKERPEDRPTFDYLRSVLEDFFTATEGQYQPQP
Platelet-derived growth factor receptor alpha (Homo sapiens), sequence (P16234 whole entry, the tested form may be a part): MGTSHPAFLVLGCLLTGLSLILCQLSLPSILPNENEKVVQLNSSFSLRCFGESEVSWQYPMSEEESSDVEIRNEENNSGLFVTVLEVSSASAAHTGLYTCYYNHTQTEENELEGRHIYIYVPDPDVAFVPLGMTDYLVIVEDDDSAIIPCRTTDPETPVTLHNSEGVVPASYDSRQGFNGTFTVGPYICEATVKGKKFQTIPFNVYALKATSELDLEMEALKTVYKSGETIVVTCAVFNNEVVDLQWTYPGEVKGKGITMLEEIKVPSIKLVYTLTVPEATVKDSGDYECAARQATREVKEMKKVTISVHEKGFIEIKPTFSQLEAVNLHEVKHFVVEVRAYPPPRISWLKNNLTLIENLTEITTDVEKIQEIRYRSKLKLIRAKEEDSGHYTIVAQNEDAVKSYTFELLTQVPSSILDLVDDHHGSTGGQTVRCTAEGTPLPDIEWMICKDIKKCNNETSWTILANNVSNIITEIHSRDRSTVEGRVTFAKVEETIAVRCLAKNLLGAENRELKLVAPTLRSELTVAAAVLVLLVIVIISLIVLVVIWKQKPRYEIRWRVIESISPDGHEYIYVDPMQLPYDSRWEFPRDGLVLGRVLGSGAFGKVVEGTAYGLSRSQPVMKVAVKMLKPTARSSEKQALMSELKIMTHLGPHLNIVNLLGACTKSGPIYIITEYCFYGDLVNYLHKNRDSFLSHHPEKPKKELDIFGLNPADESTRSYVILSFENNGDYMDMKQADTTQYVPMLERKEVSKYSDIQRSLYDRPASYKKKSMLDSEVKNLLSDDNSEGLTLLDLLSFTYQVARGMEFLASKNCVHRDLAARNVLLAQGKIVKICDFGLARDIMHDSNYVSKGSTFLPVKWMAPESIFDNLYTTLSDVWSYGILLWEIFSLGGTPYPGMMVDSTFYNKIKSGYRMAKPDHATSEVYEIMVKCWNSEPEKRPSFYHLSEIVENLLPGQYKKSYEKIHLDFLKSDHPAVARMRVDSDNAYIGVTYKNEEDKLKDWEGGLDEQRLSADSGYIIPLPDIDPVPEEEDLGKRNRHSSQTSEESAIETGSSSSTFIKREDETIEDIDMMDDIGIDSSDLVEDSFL

For orientation: GI50 means the concentration at which growth is held to half of that of the control. Broadly, the bioavailability is the share of a dose that reaches the circulation, judged against a reference dose that is usually intravenous. Low values mean poor availability, high ones good availability. `Cc1ccc(C(=O)N2CCC(Oc3cc(NC(=O)c4ccc(CN5CCN(C)CC5)c(C(F)(F)F)c4)ccc3C)CC2)cn1`: the Activity was 0.8% in [1] and 0.65% in series [5]. In addition, the values for the GI50 in series [2] and in series [4] were 0.012 µM and 0.386 µM, respectively. In series [3], this molecule gave a bioavailability of 47.5%. Further, the TGI entry in the series with GISTT1 is “Dose-dependent effect”.
For `Cc1ccc(NC(=O)c2ccc(CN3CCN(C)CC3)cc2)cc1Nc1nccc(-c2cccnc2)n1` [IMATINIB], the outcome in series [6] was Active. In addition, the inhibition result in series [7], in series [8] and in [9] was “Active” throughout.
